Test results reported in ChEMBL document CHEMBL4350998, “Design, synthesis, and structure-activity relationship studies of l-amino alcohol derivatives as broad-spectrum antifungal agents” (Eur J Med Chem, 2019).

Key:
[1] = tested on: Candida albicans; experiment: Antifungal activity against Candida albicans CPCC 400523 assessed as inhibition of visible microbial growth by NCCLS protocol based method; assay type: functional
[2] = tested on: Candida albicans; experiment: Antifungal activity against Candida albicans ATCC SC5314 assessed as inhibition of visible microbial growth by NCCLS protocol based method; assay type: functional
Summary of the method: (§1)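 Compounds dissolved in DMSO and serially diluted into growth medium. MIC was read as the lowest concentration that inhibited visible fungal growth.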

[3] = tested on: Cryptococcus neoformans; experiment: Antifungal activity against Cryptococcus neoformans CGMCC 2.3161 assessed as inhibition of visible microbial growth by NCCLS protocol based method; assay type: functional; summary of the method: as §1
[4] = tested on: Candida tropicalis; experiment: Antifungal activity against Candida tropicalis CGMCC 2.3739 assessed as inhibition of visible microbial growth by NCCLS protocol based method; assay type: functional; summary of the method: as §1
[5] = tested on: Aspergillus fumigatus; experiment: Antifungal activity against Aspergillus fumigatus CGMCC 3.7795 assessed as inhibition of visible microbial growth by NCCLS protocol based method; assay type: functional; summary of the method: as §1
[6] = tested on: Candida albicans; experiment: Antifungal activity against fluconazole-resistant Candida albicans Strain 17# assessed as inhibition of visible microbial growth by NCCLS protocol based method; assay type: functional
Summary of the method: (§2)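 Broth dilution MIC against clinical fluconazole-resistant C. albicans isolates from AIDS patients. Compounds dissolved in DMSO and serially diluted into growth medium. MIC was taken as the lowest concentration that inhibits visible fungal growth. Fluconazole and itraconazole served as positive controls.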

[7] = tested on: Candida albicans; experiment: Antifungal activity against fluconazole-resistant Candida albicans Strain CaR assessed as inhibition of visible microbial growth by NCCLS protocol based method; assay type: functional; summary of the method: as §2
[8] = Cytotoxicity in human A549 cells assessed as reduction in cell viability at 0.08 uM/L incubated for 24 hrs by MTT assay relative to control; assay type: cell-based; settings: read-out: INH
Summary of the method: (§3)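 A549 cells were seeded at 3000 cells/well and preincubated for 16 h at 37 °C, 5% CO2. Medium was then replaced with fresh medium holding compound (DMSO stock diluted to final 0.08, 0.4, 2.0, 10 or 50 μM/L). Exposure lasted 24 h at 37 °C, 5% CO2, followed by MTT for 4 h and absorbance at 490 nm. Results are given as % inhibition.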

[9] = Cytotoxicity in human A549 cells assessed as reduction in cell viability at 0.40 uM/L incubated for 24 hrs by MTT assay relative to control; assay type: cell-based; settings: read-out: INH; summary of the method: as §3
[10] = Cytotoxicity in human A549 cells assessed as reduction in cell viability at 2 uM/L incubated for 24 hrs by MTT assay relative to control; assay type: cell-based; settings: read-out: INH; summary of the method: as §3
[11] = Cytotoxicity in human A549 cells assessed as reduction in cell viability at 10 uM/L incubated for 24 hrs by MTT assay relative to control; assay type: cell-based; settings: read-out: INH; summary of the method: as §3
[12] = Cytotoxicity in human A549 cells assessed as reduction in cell viability at 50 uM/L incubated for 24 hrs by MTT assay relative to control; assay type: cell-based; settings: read-out: INH; summary of the method: as §3
[13] = Stability in human plasma assessed as parent compound remaining at 100 uM after 60 mins LC/MS/MS analysis relative to control; assay type: ADME, cell-free; settings: read-out: Stability
Summary of the method: (§4)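 Thawed human plasma was cleared at 4000 rpm and spiked from a 100 μM dosing solution to a final 2 μM, in duplicate, at 37 °C. Propantheline served as positive control. Sampling at 0, 10, 30, 60 and 120 min into ACN/MeOH stop solution with tolbutamide and labetalol internal standards. After centrifugation, supernatant was diluted with water and run by LC/MS/MS. % remaining was taken from the analyte/IS peak-area ratio, with no standard curve.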

[14] = Stability in human plasma assessed as parent compound remaining at 100 uM after 120 mins LC/MS/MS analysis relative to control; assay type: ADME, cell-free; settings: read-out: Stability; summary of the method: as §4

SMILES | MIC [1] [µg/mL] | MIC [2] [µg/mL] | MIC [3] [µg/mL] | MIC [4] [µg/mL] | MIC [5] [µg/mL] | MIC [6] [µg/mL] | MIC [7] [µg/mL] | cytotoxicity at 24 h, 0.08 µM [8] [%] | cytotoxicity at 24 h, 0.4 µM [9] [%] | cytotoxicity at 24 h, 2 µM [10] [%] | cytotoxicity at 24 h, 10 µM [11] [%] | cytotoxicity at 24 h, 50 µM [12] [%] | remaining at 1 h, 100 µM [13] [%] | remaining at 2 h, 100 µM [14] [%]
CC(C)[C@@H](Cn1ccnc1)NC(=O)c1ccc(-c2ccccc2)cc1F | 0.06 | < 0.03 | 2 | < 0.03 | 1 | 4 | 32 | – | – | – | – | – | – | –
CCC(C)n1ncn(-c2ccc(N3CCN(c4ccc(OCC5COC(Cn6cncn6)(c6ccc(Cl)cc6Cl)O5)cc4)CC3)cc2)c1=O (stereo not drawn) [ITRACONAZOLE] | < 0.03 | < 0.03 | < 0.125 | < 0.03 | < 0.125 | – | – | – | – | – | – | – | – | –
CC[C@H](C)[C@@H](Cn1ccnc1)NC(=O)c1ccc(-c2ccccc2)cc1 | < 0.03 | < 0.03 | 0.5 | < 0.03 | > 64 | – | – | – | – | – | – | – | – | –
C[C@@H](Cn1ccnc1)NC(=O)c1ccc(-c2ccccc2)cc1 | 4 | 0.5 | > 64 | 0.25 | 1 | – | – | – | – | – | – | – | – | –
CC(C)C[C@@H](Cn1ccnc1)NC(=O)c1ccc(-c2ccccc2)cc1 | < 0.03 | < 0.03 | 1 | < 0.03 | > 64 | – | – | – | – | – | – | – | – | –
CC[C@H](C)[C@@H](Cn1cncn1)NC(=O)c1ccc(-c2ccccc2)cc1F | 0.25 | 0.125 | > 64 | 0.25 | 2 | – | – | – | – | – | – | – | – | –
CC[C@H](C)[C@@H](Cn1ccnc1)NC(=O)c1ccc(-c2cccc(F)c2)cc1F | 0.06 | < 0.03 | 4 | < 0.03 | 4 | – | – | – | – | – | – | – | – | –
O=C(N[C@@H](Cc1ccccc1)Cn1ccnc1)c1ccc(-c2ccccc2)cc1F | 0.06 | < 0.03 | > 64 | < 0.03 | > 64 | – | – | – | – | – | – | – | – | –
CCC[C@@H](Cn1ccnc1)NC(=O)c1ccc(-c2ccccc2)cc1 | 0.06 | < 0.03 | 2 | < 0.03 | 4 | – | – | – | – | – | – | – | – | –
CC(C)[C@@H](Cn1ccnc1)NC(=O)c1ccc(-c2ccccc2)cc1 | 0.06 | < 0.03 | 1 | < 0.03 | 8 | – | – | – | – | – | – | – | – | –
CC[C@H](C)[C@@H](Cn1ccnc1)NC(=O)c1ccc(-c2ccccc2)c(Cl)c1 | 4 | 0.5 | 4 | 0.25 | > 64 | – | – | – | – | – | – | – | – | –
CC(C)[C@@H](Cn1ccnc1)NC(=O)c1ccc(-c2ccccc2F)cc1 | 0.06 | < 0.03 | 1 | 0.06 | > 64 | – | – | – | – | – | – | – | – | –
O=C(N[C@@H](Cc1ccccc1)Cn1ccnc1)c1ccc(-c2ccccc2)cc1 | 0.125 | < 0.03 | 0.25 | < 0.03 | > 64 | – | – | – | – | – | – | – | – | –
CC[C@H](C)[C@@H](Cn1ccnc1)NC(=O)c1ccc(-c2ccccc2)cc1Cl | 0.25 | 0.06 | > 64 | 0.125 | > 64 | – | – | – | – | – | – | – | – | –
CC[C@H](C)[C@@H](Cn1ccnc1)NC(=O)c1ccc(-c2ccc(F)cc2)cc1F | 0.25 | 0.125 | 4 | 0.125 | 8 | – | – | – | – | – | – | – | – | –
C[C@@H](c1ncncc1F)[C@](O)(Cn1cncn1)c1ccc(F)cc1F [VORICONAZOLE] | – | – | – | – | – | – | – | 17.1 | 20.3 | 25.5 | 32 | 36.7 | – | –

SMILES | MIC [1] [µg/mL] | MIC [2] [µg/mL] | MIC [3] [µg/mL] | MIC [4] [µg/mL] | MIC [5] [µg/mL] | MIC [6] [µg/mL] | MIC [7] [µg/mL] | cytotoxicity at 24 h, 0.08 µM [8] [%] | cytotoxicity at 24 h, 0.4 µM [9] [%] | cytotoxicity at 24 h, 2 µM [10] [%] | cytotoxicity at 24 h, 10 µM [11] [%] | cytotoxicity at 24 h, 50 µM [12] [%] | remaining at 1 h, 100 µM [13] [%] | remaining at 2 h, 100 µM [14] [%]
CC[C@H](C)[C@@H](Cn1ccnc1)NC(=O)c1ccc(-c2ccccc2)cc1F | < 0.03 | < 0.03 | 1 | < 0.03 | 2 | 2 | 4 | 1.2 | 1 | 1.2 | 3.1 | 14 | 113 | 86.3
CC[C@H](C)[C@@H](Cn1ccnc1)NC(=O)c1ccc(-c2ccccc2)cc1OC | 1 | 0.25 | > 64 | 0.125 | > 64 | – | – | – | – | – | – | – | – | –
CC(C)[C@H](Cn1ccnc1)NC(=O)c1ccc(-c2ccccc2)cc1 | > 16 | > 16 | > 64 | 8 | > 64 | – | – | – | – | – | – | – | – | –
CC[C@H](C)[C@@H](Cn1ccnc1)NC(=O)c1ccc(-c2cccc(F)c2)cc1 | 0.125 | < 0.03 | 2 | 0.06 | > 64 | – | – | – | – | – | – | – | – | –
CC[C@H](C)[C@@H](Cn1ccnc1)NC(=O)c1ccc(-c2ccccc2F)cc1 | 0.06 | < 0.03 | 1 | 0.06 | > 64 | – | – | – | – | – | – | – | – | –
CC[C@H](C)[C@@H](Cn1ccnc1)NC(=O)c1ccc(-c2ccc(F)cc2)cc1 | 0.25 | 0.125 | 1 | 0.125 | > 64 | – | – | – | – | – | – | – | – | –
CC[C@H](C)[C@@H](Cn1ccnc1)NC(=O)c1ccc(-c2ccccc2)c(F)c1 | 0.06 | < 0.03 | 2 | 0.06 | > 64 | – | – | – | – | – | – | – | – | –
CC[C@H](C)[C@@H](Cn1ccnc1)NC(=O)c1ccc(-c2ccccc2)cc1C | 1 | 0.25 | > 64 | 0.5 | > 64 | – | – | – | – | – | – | – | – | –
O=C(N[C@@H](Cc1ccccc1)Cn1ccnc1)c1ccc(-c2ccccc2)c(F)c1 | 0.06 | < 0.03 | 0.5 | < 0.03 | > 64 | – | – | – | – | – | – | – | – | –
CC(C)C[C@@H](Cn1ccnc1)NC(=O)c1ccc(-c2ccccc2)cc1F | 0.06 | < 0.03 | 2 | < 0.03 | 2 | 1 | 4 | – | – | – | – | – | – | –
CC(C)[C@@H](Cn1ccnc1)NC(=O)c1ccc(-c2ccccc2)c(F)c1 | 0.06 | < 0.03 | 2 | 0.06 | > 64 | – | – | – | – | – | – | – | – | –
CC(C)[C@@H](Cn1ccnc1)NC(=O)c1ccc(-c2ccc(F)cc2)cc1 | 0.5 | 0.25 | 1 | 0.25 | 32 | – | – | – | – | – | – | – | – | –
CC[C@@H](Cn1ccnc1)NC(=O)c1ccc(-c2ccccc2)cc1 | 0.25 | < 0.06 | 16 | 0.125 | 4 | – | – | – | – | – | – | – | – | –
CC(C)C[C@@H](Cn1ccnc1)NC(=O)c1ccc(-c2ccccc2)c(F)c1 | 0.06 | < 0.03 | 4 | < 0.03 | > 64 | – | – | – | – | – | – | – | – | –
CC[C@H](C)[C@@H](Cn1ccnc1)NC(=O)c1ccc(-c2ccccc2)c(C)c1 | > 16 | > 16 | > 64 | 2 | > 64 | – | – | – | – | – | – | – | – | –
CC(C)[C@@H](Cn1ccnc1)NC(=O)c1ccc(-c2cccc(F)c2)cc1 | 0.06 | < 0.03 | 2 | 0.06 | > 64 | – | – | – | – | – | – | – | – | –
